According to ChEMBL document CHEMBL3393037, “Design, synthesis, and biological evaluation of aminothiazole derivatives against the fungal pathogens Histoplasma capsulatum and Cryptococcus neoformans” (Bioorg Med Chem, 2015):
≈ marks a conversion by molar mass, not a printed value.

Legend:
[1] = Antifungal activity against Histoplasma capsulatum G217B ATCC 26032 assessed as inhibition of visible growth after 5 days; type: functional
Outline: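 Wild-type G217B yeasts kept in HMM at 37 °C under 5% CO2. Wells held 2×10^5 yeasts (hemocytometer count) with a two-fold dilution series from 40 to 0.078 µM, at 1% DMSO in the top dilution. Plates were agitated twice daily and growth followed by A595 over 5 days. MIC is the lowest concentration with no visible growth on visual inspection of the plates.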

[2] = Cytotoxicity against human HepG2 cells after 72 hrs by crystal violet staining method; type: cell-based; settings: for MCC at 72 h: read-out: MIC; for CC50 at 72 h: read-out: MIC50
Outline: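 HepG2 cells in MEM with 10% FBS and 2 mM L-glutamine were seeded at 1×10^4 per well and left to adhere overnight. Compound was added at 0.3 to 80 µM for 72 h. Cells were fixed in 3% paraformaldehyde, stained with 0.1% crystal violet, and the dye taken up in 10% acetic acid and read at A590. Values were normalised to DMSO-matched controls, in triplicate.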

Cryptococcus neoformans = experiment: Antifungal activity against Cryptococcus neoformans MATalpha serotype A strain H99 assessed as inhibition of visible growth after 5 days; type: functional; settings: MATalpha serotype A strain H99, 120 h
[3] = Selectivity index, ratio of MIC50 for human HepG2 cells to MIC50 for Histoplasma capsulatum strain G217B ATCC 26032

SMILES	MIC [1] [µM]	MIC50 [1] [µM]	MCC at 72 h [2] [µM]	MIC (Cryptococcus neoformans) [µM]	MIC50 (Cryptococcus neoformans) [µM]	CC50 at 72 h [2] [µM]	Ratio [3]
O=C(Nc1ncc(Cc2ccccc2)s1)C1COc2ccccc2C1 (stereo not drawn)	> 20	> 10	–	–	–	–	–
Cc1cccc(Cc2cnc(NC(=O)C3CCC3)s2)c1	–	2.5 (≈ 0.716 µg/mL)	20	–	–	–	–
O=C(CCC1CCCCC1)Nc1ncc(Cc2cccc(Cl)c2)s1	2.5 (≈ 0.907 µg/mL)	1.1 (≈ 0.399 µg/mL)	–	> 20	> 10	39	65
O=C(Nc1ncc(Cc2ccc3ccccc3c2)s1)C1CCCCC1	> 20	> 10	–	–	–	–	–
O=C(CC1CCCCC1)Nc1ncc(Cc2ccccc2)s1	2.5 (≈ 0.786 µg/mL)	0.7 (≈ 0.22 µg/mL)	–	> 20	> 10	> 40	>44
O=C(Nc1ncc(-c2ccccc2)s1)C1CCCC1	> 20	> 10	–	–	–	–	–
O=C(Nc1ncc(Cc2cccc3ccccc23)s1)C12CC3CC(CC(C3)C1)C2	> 20	> 10	–	–	–	–	–
O=C(Nc1ncc(Cc2ccccc2)s1)C1CCOCC1	> 20	> 10	–	–	–	–	–
O=C(CC1CCCCC1)Nc1ncc(Cc2ccc3ccccc3c2)s1	20 (≈ 7.29 µg/mL)	5.7 (≈ 2.08 µg/mL)	–	–	–	–	–
O=C(Nc1ncc(Cc2ccccc2)s1)c1cnc(-c2cccs2)s1	> 20	> 10	–	–	–	–	–
O=C(Nc1ncc(Cc2cccc3ccccc23)s1)C(F)(F)F	> 20	> 10	–	–	–	–	–
O=C(CCC1CCCCC1)Nc1ncc(Cc2ccccc2F)s1	2.5 (≈ 0.866 µg/mL)	1 (≈ 0.346 µg/mL)	–	> 20	> 10	–	–
Nc1ncc(Cc2ccccc2)s1	> 20	> 10	–	–	–	–	–
O=C(CCC1CCCCC1)Nc1ncc(Cc2ccccc2)s1	1.3 (≈ 0.427 µg/mL)	0.7 (≈ 0.23 µg/mL)	–	> 20	> 10	> 40	>44
CN(C(=O)CCC1CCCCC1)c1ncc(Cc2ccccc2)s1	> 20	> 10	–	–	–	–	–
O=C(CCC1CCCCC1)Nc1ncc(Cc2ccc3ccccc3c2)s1	> 20	> 10	–	–	–	–	–
O=C(Nc1ncc(-c2ccccc2)s1)C1CCCCC1	> 20	> 10	–	–	–	–	–
O=C(Nc1ncc(Cc2ccccc2)s1)C1CCCCC1	5 (≈ 1.5 µg/mL)	1.6 (≈ 0.481 µg/mL)	–	5 (≈ 1.5 µg/mL)	1.3 (≈ 0.391 µg/mL)	> 40	>21
O=C(CC1CCCCC1)Nc1ncc(Cc2cccc3ccccc23)s1	0.6 (≈ 0.219 µg/mL)	0.4 (≈ 0.146 µg/mL)	–	> 20	> 10	37	92
CC(C)C(=O)Nc1ncc(CC2CCCCC2)s1	> 20	> 10	–	–	–	–	–
CC(C)(C)OC(=O)Nc1ncc(C(O)c2ccccc2)s1 (stereo not drawn)	> 20	> 10	–	–	–	–	–

SMILES	MIC [1] [µM]	MIC50 [1] [µM]	MCC at 72 h [2] [µM]	MIC (Cryptococcus neoformans) [µM]	MIC50 (Cryptococcus neoformans) [µM]	CC50 at 72 h [2] [µM]	Ratio [3]
O=C(Nc1ncc(Cc2ccccc2)s1)c1ccccc1	> 20	> 10	–	–	–	–	–
O=C(CCC1CCCCC1)Nc1ncc(CC2CCCCC2)s1	5 (≈ 1.67 µg/mL)	0.8 (≈ 0.268 µg/mL)	–	> 20	9.6 (≈ 3.21 µg/mL)	–	–
O=C(CCC1CCCCC1)Nc1ncc(-c2ccccc2)s1	> 20	> 10	–	–	–	–	–
O=C(Nc1ncc(Cc2ccc(F)cc2)s1)C1CCCCC1	20 (≈ 6.37 µg/mL)	4.4 (≈ 1.4 µg/mL)	–	–	–	–	–
O=C(Nc1nc(C23CC4CC(CC(C4)C2)C3)cs1)c1ccccc1	10 (≈ 3.38 µg/mL)	3.1 (≈ 1.05 µg/mL)	–	20 (≈ 6.77 µg/mL)	8.3 (≈ 2.81 µg/mL)	–	–
O=C(/C=C/C1CCCCC1)Nc1ncc(Cc2ccccc2)s1	> 20	> 10	–	–	–	–	–
O=C(Nc1ncc(CC2CCCCC2)s1)C1CCCCC1	2.5 (≈ 0.766 µg/mL)	0.7 (≈ 0.215 µg/mL)	–	> 20	> 10	–	–
O=C(Nc1ncc(Cc2ccc3ccccc3c2)s1)c1ccccc1	> 20	> 10	–	–	–	–	–
CN1CCC(C(=O)Nc2ncc(Cc3ccccc3)s2)CC1	> 20	> 10	–	–	–	–	–
O=C(Nc1ncc(CCc2ccccc2)s1)C1CCCC1	2.5 (≈ 0.751 µg/mL)	0.9 (≈ 0.27 µg/mL)	–	5 (≈ 1.5 µg/mL)	2.7 (≈ 0.811 µg/mL)	–	–
O=C(CCC1CCCCC1)Nc1nnc(Cc2ccccc2)s1	> 20	> 10	–	–	–	–	–
CC(C)C(=O)Nc1ncc(Cc2ccc3ccccc3c2)s1	20 (≈ 6.21 µg/mL)	4.5 (≈ 1.4 µg/mL)	–	–	–	–	–
O=C(Nc1ncc(Cc2ccc(F)cc2)s1)C1CCCC1	20 (≈ 6.09 µg/mL)	5.2 (≈ 1.58 µg/mL)	–	–	–	–	–
O=C(Nc1ncc(CC2CCCCC2)s1)c1ccccc1	10 (≈ 3 µg/mL)	4.6 (≈ 1.38 µg/mL)	–	–	–	–	–
O=C(CCC1CCCCC1)Nc1ncc(Cc2cccc(C(F)(F)F)c2)s1	> 20	> 10	–	–	–	–	–
COc1ccc(Cc2cnc(NC(=O)/C=C/c3ccco3)s2)cc1	> 20	> 10	–	–	–	–	–
O=C(CC1CCCCC1)Nc1ncc(CC2CCCCC2)s1	> 20	> 10	–	–	–	–	–
O=C(Nc1nc(C23CC4CC(CC(C4)C2)C3)cs1)C1CCCCC1	5 (≈ 1.72 µg/mL)	2.5 (≈ 0.861 µg/mL)	–	> 20	> 10	–	–
O=C(Nc1ncc(Cc2ccccc2)s1)C1CCSCC1	10 (≈ 3.18 µg/mL)	4.8 (≈ 1.53 µg/mL)	–	–	–	–	–
O=C(Nc1ncc(CC2CCCCC2)s1)C12CC3CC(CC(C3)C1)C2	> 20	> 10	–	–	–	–	–
O=C(Nc1ncc(Cc2ccccc2)s1)C(F)(F)F	> 20	> 10	–	–	–	–	–

SMILES	MIC [1] [µM]	MIC50 [1] [µM]	MCC at 72 h [2] [µM]	MIC (Cryptococcus neoformans) [µM]	MIC50 (Cryptococcus neoformans) [µM]	CC50 at 72 h [2] [µM]	Ratio [3]
O=C(Nc1ncc(Cc2ccccc2)s1)N1CCCC1	> 20	> 10	–	–	–	–	–
O=C(Nc1ncc(Cc2cccc3ccccc23)s1)c1ccccc1	> 20	> 10	–	–	–	–	–
O=C(CCC1CCCCC1)Nc1ncc(Cc2ccccc2Cl)s1	2.5 (≈ 0.907 µg/mL)	0.9 (≈ 0.327 µg/mL)	–	> 20	> 10	–	–
O=C(CCC1CCCCC1)Nc1nc(-c2ccccc2)cs1	> 20	> 10	–	–	–	–	–
O=C(CC1CCCCC1)Nc1ncc(-c2ccccc2)s1	> 20	> 10	–	–	–	–	–
Cc1nc(NC(=O)CCC2CCCCC2)sc1Cc1ccccc1	> 20	> 10	–	–	–	–	–
CC(C)C(=O)Nc1ncc(Cc2cccc3ccccc23)s1	2.5 (≈ 0.776 µg/mL)	1.5 (≈ 0.466 µg/mL)	–	> 20	> 10	–	–
O=C(CCC1CCCCC1)Nc1ncc(Cc2ccc(F)cc2)s1	> 20	> 10	–	–	–	–	–
CC(C)C(=O)Nc1ncc(Cc2ccccc2)s1	20 (≈ 5.21 µg/mL)	6.7 (≈ 1.74 µg/mL)	–	–	–	–	–
O=C(Nc1ncc(Cc2ccccc2)s1)N1CCCCC1	> 20	> 10	–	–	–	–	–
O=C(Nc1nc(C23CC4CC(CC(C4)C2)C3)cs1)C1CCCC1	20 (≈ 6.61 µg/mL)	7.4 (≈ 2.45 µg/mL)	–	–	–	–	–
O=C(Nc1ncc(Cc2ccc3ccccc3c2)s1)C12CC3CC(CC(C3)C1)C2	> 20	> 10	–	–	–	–	–
NC(=O)c1cc(-c2ccccc2)sc1NC(=O)c1ccc2c(c1)OCCO2	–	2.5 (≈ 0.951 µg/mL)	10	–	–	–	–
O=C(CCC1CCCCC1)Nc1nc(C23CC4CC(CC(C4)C2)C3)cs1	20 (≈ 7.45 µg/mL)	5.2 (≈ 1.94 µg/mL)	–	–	–	–	–
CC(C)C(=O)Nc1nc(C23CC4CC(CC(C4)C2)C3)cs1	> 20	> 10	–	–	–	–	–
O=C(Nc1ncc(Cc2ccccc2)s1)C12CC3CC(CC(C3)C1)C2	10 (≈ 3.53 µg/mL)	5 (≈ 1.76 µg/mL)	–	–	–	–	–
O=C(CC1CCCCC1)Nc1nc(C23CC4CC(CC(C4)C2)C3)cs1	> 20	> 10	–	–	–	–	–
O=C(Nc1nc(-c2ccccc2)cs1)C1CCCC1	> 20	> 10	–	–	–	–	–
O=C(Nc1ncc(Cc2ccccc2)s1)N1CCOCC1	> 20	> 10	–	–	–	–	–
